Here are results for 16 molecules from ChEMBL document CHEMBL4680371, “Design and Structure-Activity Relationship of a Potent Furin Inhibitor Derived from Influenza Hemagglutinin” (ACS Med Chem Lett, 2021).

Broadly, the Ki is a measure of affinity in units of concentration, obtained from inhibition or displacement. Broadly, the half-life is the time needed for the level to fall by half in the phase considered. Lower therefore signals rapid decline.

Calls of active or inactive are those of the source. Where a SMILES comes first, the peptide text is derived from it. Bridges are numbered along the chain shown (N, C = ends).

Data set [1] concerns the target T1, Furin (Homo sapiens, UniProt P09958). The data set can be described thus: Inhibition of recombinant soluble human furin using pyroGlu-Arg-Thr-Lys-Arg-methyl-coumaryl-7-amide as substrate measured after 1 hr. The gist of the method: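 Soluble human recombinant furin was tested in a competitive kinetic assay. Ki is reported as the mean ± SD of at least two independent experiments.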

Data set [2] in a line: Stability of the compound in CD1 mouse plasma assessed as intact compound remaining measured after 2 mins by LC-MS/MS analysis. It is filed as ADME, cell-free. Conditions: read-out: Stabilty. The essentials:
(§1)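 Peptide incubated ex vivo in mouse plasma at 37 °C and sampled at several time points, using the ng/mL concentration range. Intact peptide quantified by high-resolution mass spectrometry and expressed as percentage remaining; t1/2 derived from the time course. Each time point run in triplicate; mean and mean ± SD reported.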

The nature of data set [3]: Half life in CD1 mouse plasma by LC-MS/MS analysis. It is filed as ADME, cell-free. The note with it: for half-life: CD1, mouse. The essentials:
as §1

Data set [4] deals with T1, Furin. Kind of data set: Potency index, ratio of CF1 Ki to test compound Ki for recombinant soluble human furin using pyroGlu-Arg-Thr-Lys-Arg-methyl-coumaryl-7-amide as substrate measured after 1 hr.
For data set [5], the target named is T2, Proprotein convertase subtilisin/kexin type 7 (Homo sapiens) (UniProt Q16549).
T2 sequence (whole entry): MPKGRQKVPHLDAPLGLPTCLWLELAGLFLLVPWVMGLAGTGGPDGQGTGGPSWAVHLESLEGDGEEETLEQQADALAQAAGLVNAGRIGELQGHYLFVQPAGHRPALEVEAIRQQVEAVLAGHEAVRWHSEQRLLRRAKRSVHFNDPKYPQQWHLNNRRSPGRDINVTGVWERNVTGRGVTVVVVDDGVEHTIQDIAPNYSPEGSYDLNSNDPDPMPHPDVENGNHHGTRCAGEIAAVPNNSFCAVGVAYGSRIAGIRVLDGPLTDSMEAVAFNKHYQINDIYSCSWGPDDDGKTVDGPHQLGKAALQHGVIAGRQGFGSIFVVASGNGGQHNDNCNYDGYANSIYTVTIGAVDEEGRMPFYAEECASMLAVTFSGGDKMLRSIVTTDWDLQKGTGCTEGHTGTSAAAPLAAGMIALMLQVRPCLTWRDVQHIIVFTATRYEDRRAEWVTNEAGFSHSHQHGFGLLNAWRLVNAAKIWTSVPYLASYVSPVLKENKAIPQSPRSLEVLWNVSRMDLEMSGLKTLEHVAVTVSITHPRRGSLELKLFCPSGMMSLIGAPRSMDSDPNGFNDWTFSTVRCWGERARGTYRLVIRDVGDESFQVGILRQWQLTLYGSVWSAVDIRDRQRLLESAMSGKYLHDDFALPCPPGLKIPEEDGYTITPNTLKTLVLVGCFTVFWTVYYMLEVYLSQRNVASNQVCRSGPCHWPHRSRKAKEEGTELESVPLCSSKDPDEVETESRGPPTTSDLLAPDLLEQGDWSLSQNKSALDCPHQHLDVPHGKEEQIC
The data set can be described thus: Inhibition of recombinant soluble human PC7 using pyroGlu-Arg-Thr-Lys-Arg-methyl-coumaryl-7-amide as substrate measured after 1 hr.

Data set [6] has as its target Proprotein convertase subtilisin/kexin type 5 (Homo sapiens) (UniProt Q92824). Kind of data set: Inhibition of recombinant soluble human PC5 using pyroGlu-Arg-Thr-Lys-Arg-methyl-coumaryl-7-amide as substrate measured after 1 hr.
Data set [7] deals with T3, Proprotein convertase subtilisin/kexin type 6 (Homo sapiens) (UniProt P29122).
T3 sequence (whole entry): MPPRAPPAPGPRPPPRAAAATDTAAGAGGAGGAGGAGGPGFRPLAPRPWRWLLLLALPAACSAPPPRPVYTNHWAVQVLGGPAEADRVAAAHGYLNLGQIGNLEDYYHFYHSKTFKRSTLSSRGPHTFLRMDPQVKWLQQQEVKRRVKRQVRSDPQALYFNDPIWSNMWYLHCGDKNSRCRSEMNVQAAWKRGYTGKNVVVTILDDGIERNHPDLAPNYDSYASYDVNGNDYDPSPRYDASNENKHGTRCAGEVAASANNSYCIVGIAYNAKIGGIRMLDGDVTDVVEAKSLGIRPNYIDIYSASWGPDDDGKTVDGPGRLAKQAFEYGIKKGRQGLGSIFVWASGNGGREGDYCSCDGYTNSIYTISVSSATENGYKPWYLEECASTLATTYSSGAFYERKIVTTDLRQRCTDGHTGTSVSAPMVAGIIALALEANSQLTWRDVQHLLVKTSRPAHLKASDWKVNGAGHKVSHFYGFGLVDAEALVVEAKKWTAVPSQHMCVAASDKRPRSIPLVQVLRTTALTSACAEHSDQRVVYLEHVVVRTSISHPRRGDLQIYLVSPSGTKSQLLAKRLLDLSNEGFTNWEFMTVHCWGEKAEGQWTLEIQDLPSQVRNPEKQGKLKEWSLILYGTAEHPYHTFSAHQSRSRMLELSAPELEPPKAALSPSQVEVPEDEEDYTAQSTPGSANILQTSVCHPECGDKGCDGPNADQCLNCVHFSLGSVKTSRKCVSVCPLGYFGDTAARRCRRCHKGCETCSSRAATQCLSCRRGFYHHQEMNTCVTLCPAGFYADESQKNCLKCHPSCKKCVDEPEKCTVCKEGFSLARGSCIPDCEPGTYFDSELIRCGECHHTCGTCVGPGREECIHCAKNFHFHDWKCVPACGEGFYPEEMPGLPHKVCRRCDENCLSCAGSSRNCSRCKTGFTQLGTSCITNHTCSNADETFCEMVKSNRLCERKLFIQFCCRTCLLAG
Kind of data set: Inhibition of recombinant soluble human PACE4 using pyroGlu-Arg-Thr-Lys-Arg-methyl-coumaryl-7-amide as substrate measured after 1 hr.

T1 sequence (P09958 whole entry): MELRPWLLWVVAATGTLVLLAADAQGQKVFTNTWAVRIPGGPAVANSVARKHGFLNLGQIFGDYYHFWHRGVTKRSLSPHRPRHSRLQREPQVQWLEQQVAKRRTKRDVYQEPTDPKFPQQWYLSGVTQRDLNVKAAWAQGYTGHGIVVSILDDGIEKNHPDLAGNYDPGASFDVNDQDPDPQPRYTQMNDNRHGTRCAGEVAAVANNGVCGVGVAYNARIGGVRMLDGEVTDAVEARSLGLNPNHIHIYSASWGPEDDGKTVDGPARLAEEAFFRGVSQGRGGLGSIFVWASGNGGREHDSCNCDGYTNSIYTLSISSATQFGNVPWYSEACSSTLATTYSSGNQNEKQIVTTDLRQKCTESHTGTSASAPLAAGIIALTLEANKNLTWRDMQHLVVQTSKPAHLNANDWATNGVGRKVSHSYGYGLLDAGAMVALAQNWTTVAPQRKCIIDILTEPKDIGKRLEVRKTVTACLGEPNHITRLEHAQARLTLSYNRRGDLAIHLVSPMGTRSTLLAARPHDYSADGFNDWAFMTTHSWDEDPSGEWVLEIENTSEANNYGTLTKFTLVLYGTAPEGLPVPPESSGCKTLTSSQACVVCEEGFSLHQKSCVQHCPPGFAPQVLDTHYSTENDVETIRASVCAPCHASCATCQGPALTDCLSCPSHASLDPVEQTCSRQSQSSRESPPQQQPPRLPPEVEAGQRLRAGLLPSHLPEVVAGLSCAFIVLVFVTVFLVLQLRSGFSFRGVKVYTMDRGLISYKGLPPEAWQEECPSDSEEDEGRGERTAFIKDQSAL
Sequence of Proprotein convertase subtilisin/kexin type 5 (Homo sapiens) (Q92824 whole entry): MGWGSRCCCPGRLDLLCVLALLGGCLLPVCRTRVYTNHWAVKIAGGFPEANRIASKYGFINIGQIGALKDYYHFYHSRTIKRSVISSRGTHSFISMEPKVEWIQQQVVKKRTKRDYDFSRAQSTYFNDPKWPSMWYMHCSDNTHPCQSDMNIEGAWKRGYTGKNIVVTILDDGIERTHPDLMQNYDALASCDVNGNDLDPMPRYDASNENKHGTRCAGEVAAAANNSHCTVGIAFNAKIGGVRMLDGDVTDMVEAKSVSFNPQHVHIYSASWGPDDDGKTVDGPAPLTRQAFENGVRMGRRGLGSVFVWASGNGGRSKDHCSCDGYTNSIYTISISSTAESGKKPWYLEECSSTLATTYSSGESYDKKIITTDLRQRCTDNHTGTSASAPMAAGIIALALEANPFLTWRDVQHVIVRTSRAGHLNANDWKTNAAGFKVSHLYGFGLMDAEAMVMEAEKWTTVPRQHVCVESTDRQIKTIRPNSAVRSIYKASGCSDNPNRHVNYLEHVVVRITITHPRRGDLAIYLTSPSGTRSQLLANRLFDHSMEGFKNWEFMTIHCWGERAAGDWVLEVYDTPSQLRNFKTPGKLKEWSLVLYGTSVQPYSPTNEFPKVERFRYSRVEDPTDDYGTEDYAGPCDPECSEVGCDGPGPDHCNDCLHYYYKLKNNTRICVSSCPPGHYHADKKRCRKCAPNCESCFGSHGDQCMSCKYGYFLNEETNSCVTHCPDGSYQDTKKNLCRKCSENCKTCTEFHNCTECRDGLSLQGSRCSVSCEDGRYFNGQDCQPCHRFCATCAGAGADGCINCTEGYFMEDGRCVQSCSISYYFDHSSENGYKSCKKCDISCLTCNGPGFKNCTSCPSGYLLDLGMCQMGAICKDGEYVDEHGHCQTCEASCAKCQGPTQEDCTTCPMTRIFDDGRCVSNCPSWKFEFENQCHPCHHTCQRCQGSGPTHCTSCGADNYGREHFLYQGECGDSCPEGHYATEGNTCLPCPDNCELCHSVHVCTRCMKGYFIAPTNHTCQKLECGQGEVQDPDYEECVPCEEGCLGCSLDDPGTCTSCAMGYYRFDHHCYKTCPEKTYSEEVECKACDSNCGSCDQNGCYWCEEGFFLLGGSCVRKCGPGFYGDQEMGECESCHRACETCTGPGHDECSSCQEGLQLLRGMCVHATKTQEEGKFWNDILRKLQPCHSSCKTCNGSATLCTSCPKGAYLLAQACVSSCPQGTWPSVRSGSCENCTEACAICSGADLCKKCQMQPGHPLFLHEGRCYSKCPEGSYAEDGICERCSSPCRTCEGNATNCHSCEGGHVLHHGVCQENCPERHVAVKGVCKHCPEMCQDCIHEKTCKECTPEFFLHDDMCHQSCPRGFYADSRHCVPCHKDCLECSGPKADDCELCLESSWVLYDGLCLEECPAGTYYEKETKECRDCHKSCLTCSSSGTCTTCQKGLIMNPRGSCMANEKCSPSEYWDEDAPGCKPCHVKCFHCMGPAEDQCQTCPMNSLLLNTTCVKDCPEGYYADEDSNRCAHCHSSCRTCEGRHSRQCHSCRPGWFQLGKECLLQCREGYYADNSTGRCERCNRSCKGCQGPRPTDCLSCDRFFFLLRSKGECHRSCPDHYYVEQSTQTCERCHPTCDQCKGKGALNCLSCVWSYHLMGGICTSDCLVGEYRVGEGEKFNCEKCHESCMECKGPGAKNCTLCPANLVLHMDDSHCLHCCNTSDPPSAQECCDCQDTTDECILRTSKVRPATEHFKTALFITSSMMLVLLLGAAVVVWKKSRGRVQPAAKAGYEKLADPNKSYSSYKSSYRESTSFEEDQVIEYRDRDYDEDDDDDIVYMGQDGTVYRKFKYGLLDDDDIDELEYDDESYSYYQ

Consider `CC[C@H](C)[C@H](NC(=O)[C@H](CCCNC(=N)N)NC(=O)[C@H](C)NC(=O)[C@@H]1CCCN1C(C)=O)C(=O)N[C@@H](CCCNC(=N)N)C(=O)N[C@@H](CCCCN)C(=O)N[C@@H](CCCCN)C(=O)N[C@@H](CCCNC(=N)N)C(=O)N[C@H](C(N)=O)[C@@H](C)O` (Ac-PARIRKKRT-NH2), for which the Ki in data set [1] was 0.008 µM. The remaining at 2 min in data set [2] came out at 15%. The half-life in data set [3] came to 44.4 s.

As for `CC(=O)N[C@@H](CCCNC(=N)N)C(=O)N[C@@H](C)C(=O)N[C@@H](CCCNC(=N)N)C(=O)N[C@@H](CCCNC(=N)N)C(=O)N[C@@H](CCCNC(=N)N)C(=O)N[C@@H](CCCCN)C(=O)N[C@@H](CCCCN)C(=O)NN(CCCNC(=N)N)CC(=O)N[C@@H](Cc1ccccc1)C(N)=O`, the Ki in data set [1] was 2.5 µM. In data set [3], this molecule gave a half-life of 155 s.

For `CC(=O)N[C@@H](CCCNC(=N)N)C(=O)N[C@@H](Cc1ccccc1)C(=O)N[C@@H](CCCNC(=N)N)C(=O)N[C@@H](CCCNC(=N)N)C(=O)N[C@@H](CCCNC(=N)N)C(=O)N[C@@H](CCCCN)C(=O)N[C@@H](CCCCN)C(=O)N[C@@H](CCCNC(=N)N)C(=O)N[C@H](C(N)=O)[C@@H](C)O`, the inhibition constant (Ki) in data set [1] was found to be 0.023 µM. Besides, the half-life in data set [3] is 57.6 s.

On to `CC(=O)N[C@@H](CCCNC(=N)N)C(=O)N[C@@H](C)C(=O)N[C@@H](Cc1ccccc1)C(=O)N[C@@H](CCCNC(=N)N)C(=O)N[C@@H](CCCNC(=N)N)C(=O)N[C@@H](CCCCN)C(=O)N[C@@H](CCCCN)C(=O)N[C@@H](CCCNC(=N)N)C(=O)N[C@H](C(N)=O)[C@@H](C)O`, for which the inhibition constant (Ki) in data set [1] amounted to 0.029 µM. In data set [3], the half-life turned out to be 12.6 s.

Regarding `CC(=O)N[C@@H](CCCNC(=N)N)C(=O)N[C@@H](C)C(=O)N[C@@H](CCCNC(=N)N)C(=O)N[C@H](C(=O)N[C@@H](CCCNC(=N)N)C(=O)N[C@@H](CCCCN)C(=O)N[C@@H](CCCCN)C(=O)N[C@@H](CCCNC(=N)N)C(=O)N[C@H](C(N)=O)[C@@H](C)O)C(C)C`, in data set [4], the Ratio Ki was 2. In data set [1], the inhibition constant Ki is 0.007 µM.

For the molecule `CC(=O)N[C@@H](CCCNC(=N)N)C(=O)N[C@@H](C)C(=O)N[C@@H](CCCNC(=N)N)C(=O)N[C@@H](CCCNC(=N)N)C(=O)N[C@@H](CCCNC(=N)N)C(=O)N[C@@H](CCCCN)C(=O)N[C@@H](CCCCN)C(=O)N[C@@H](CCCNC(=N)N)C(=O)N[C@H](C(N)=O)[C@@H](C)O`, the Ki in data set [1] came out at 0.015 µM. Moreover, the inhibition result in data set [5] is “inactive”. Moreover, the inhibition entry in data set [6] and in data set [7] was “Active” throughout. The molecule further came in with a t1/2 in data set [3] (mouse) of 212 s.

Consider `CC(=O)N[C@@H](Cc1ccccc1)C(=O)N[C@@H](C)C(=O)N[C@@H](CCCNC(=N)N)C(=O)N[C@@H](CCCNC(=N)N)C(=O)N[C@@H](CCCNC(=N)N)C(=O)N[C@@H](CCCCN)C(=O)N[C@@H](CCCCN)C(=O)N[C@@H](CCCNC(=N)N)C(=O)N[C@H](C(N)=O)[C@@H](C)O`, for which the inhibitory constant (Ki) in data set [1] was determined as 0.014 µM. Besides, the half-life in data set [3] was 33.6 s.

As for `CC[C@H](C)[C@H](NC(=O)[C@H](CCCNC(=N)N)NC(=O)[C@H](C)NC(=O)[C@H](CCCNC(=N)N)NC(C)=O)C(=O)N[C@@H](CCCNC(=N)N)C(=O)N[C@@H](CCCCN)C(=O)N[C@@H](CCCCN)C(=O)N[C@@H](CCCNC(=N)N)C(=O)N[C@H](C(N)=O)[C@@H](C)O`, the Ratio Ki in data set [4] amounted to 2. Moreover, the Ki in data set [1] stood at 0.006 µM. In addition, the inhibition entry in data set [5] is “inactive”. Moreover, the inhibition entry in data set [6] and in data set [7] was “Active” in each case.

On to `CC(=O)N[C@@H](CCCNC(=N)N)C(=O)N[C@@H](C)C(=O)N[C@@H](CCCNC(=N)N)C(=O)N[C@@H](CCCCN)C(=O)N[C@@H](CCCNC(=N)N)C(=O)N[C@@H](CCCCN)C(=O)N[C@@H](CCCCN)C(=O)N[C@@H](CCCNC(=N)N)C(=O)N[C@H](C(N)=O)[C@@H](C)O`, for which the Ratio Ki in data set [4] turned out to be 2. Besides, in data set [1], the inhibitory constant (Ki) was found to be 0.007 µM.

As to `CC(=O)N[C@@H](CCCNC(=N)N)C(=O)N[C@@H](C)C(=O)N[C@@H](CCCNC(=N)N)C(=O)N[C@@H](CC(N)=O)C(=O)N[C@@H](CCCNC(=N)N)C(=O)N[C@@H](CCCCN)C(=O)N[C@@H](CCCCN)C(=O)N[C@@H](CCCNC(=N)N)C(=O)N[C@H](C(N)=O)[C@@H](C)O`, the Ki in data set [1] amounted to 0.018 µM. Moreover, the inhibition entry in data set [5] was “inactive”. The inhibition entry in data set [6] and in data set [7] was “Active” each time.

As to `CC(=O)N[C@@H](CCCNC(=N)N)C(=O)N[C@@H](C)C(=O)N[C@@H](CCCNC(=N)N)C(=O)N[C@@H](Cc1ccccc1)C(=O)N[C@@H](CCCNC(=N)N)C(=O)N[C@@H](CCCCN)C(=O)N[C@@H](CCCCN)C(=O)N[C@@H](CCCNC(=N)N)C(=O)N[C@H](C(N)=O)[C@@H](C)O`, the inhibition constant Ki in data set [1] worked out at 0.021 µM. Moreover, in data set [5], the inhibition entry is “inactive”. Further, the inhibition entry in data set [6] and in data set [7] was “Active” throughout. Moreover, in data set [3], the half-life was 19.2 s.

Take `CC(=O)N[C@@H](CCCNC(=N)N)C(=O)N[C@@H](C)C(=O)N[C@H](C(=O)N[C@@H](CCCNC(=N)N)C(=O)N[C@@H](CCCNC(=N)N)C(=O)N[C@@H](CCCCN)C(=O)N[C@@H](CCCCN)C(=O)N[C@@H](CCCNC(=N)N)C(=O)N[C@H](C(N)=O)[C@@H](C)O)C(C)C`: the inhibition constant (Ki) in data set [1] amounted to 0.021 µM.

`CC[C@H](NC(=O)[C@H](CCCNC(=N)N)NC(=O)[C@H](C)NC(=O)[C@H](CCCNC(=N)N)NC(C)=O)C(=O)N[C@@H](CCCNC(=N)N)C(=O)N[C@@H](CCCCN)C(=O)N[C@@H](CCCCN)C(=O)N[C@@H](CCCNC(=N)N)C(=O)N[C@H](C(N)=O)[C@@H](C)O`: the Ki in data set [1] amounted to 0.011 µM.

As for `CC(=O)N[C@@H](CCCNC(=N)N)C(=O)N[C@@H](C)C(=O)N[C@@H](CCCNC(=N)N)C(=O)N[C@@H](C)C(=O)N[C@@H](CCCNC(=N)N)C(=O)N[C@@H](CCCCN)C(=O)N[C@@H](CCCCN)C(=O)N[C@@H](CCCNC(=N)N)C(=O)N[C@H](C(N)=O)[C@@H](C)O`, the inhibition constant Ki in data set [1] is 0.011 µM.

As for `CC[C@H](C)[C@@H](NC(=O)[C@H](CCCNC(=N)N)NC(=O)[C@H](C)NC(=O)[C@H](CCCNC(=N)N)NC(C)=O)C(=O)N[C@@H](CCCNC(=N)N)C(=O)N[C@@H](CCCCN)C(=O)N[C@@H](CCCCN)C(=O)N[C@@H](CCCNC(=N)N)C(=O)N[C@H](C(N)=O)[C@@H](C)O`, in data set [1], the Ki amounted to 0.24 µM.

As for `CC(=O)N[C@@H](CCCNC(=N)N)C(=O)N[C@@H](C)C(=O)N[C@@H](CCCNC(=N)N)C(=O)N[C@H]1CCCCNC(=O)[C@H](CCCNC(=N)N)NC(=O)[C@H](CCCCN)NC(=O)[C@H](CCCCN)NC(=O)[C@H](CCCNC(=N)N)NC(=O)[C@H]([C@@H](C)O)NC1=O` (Ac-RARKTRKKR; lactam 4-C), the Ki in data set [1] amounted to 2.5 µM.
